# Results taken from ChEMBL document CHEMBL5058577, “EUbOPEN Chemogenomics Library 2 (Multiplex)” (2022).
# Test system: U2OS
# Experiment: Multiplex assay against U2OS
# Format: toxicity, cell-based
# Details: human
# Procedure, shortened: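 Imaging took place on a CQ1 microscope at 37°C and 5% CO2 once compound had been added to live cells stained at seeding with Hoechst33342, BioTracker Green Microtubule Cytoskeleton Dye, MitoTracker Red and Annexin V Alexa Fluor 680. CellPathfinder machine-learning gating classed cells as Hoechst high-intensity objects or normal cells, classed normal cells as having healthy, pyknosed or fragmented nuclei, and classed pyknosed cells as mitotic or apoptotic. Tubulin, mitochondrial-mass and membrane-permeability phenotypes are per cents of the healthy-nucleus cells.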
# [1] = 12 h, 1 µM, compound concentration 1 uM, replicate 1
# [2] = 12 h, 1 µM, compound concentration 1 uM, replicate 2
# [3] = 12 h, 10 µM, compound concentration 10 uM, replicate 1
# [4] = 12 h, 10 µM, compound concentration 10 uM, replicate 2
# [5] = 24 h, 1 µM, compound concentration 1 uM, replicate 1
# [6] = 24 h, 1 µM, compound concentration 1 uM, replicate 2
# [7] = 24 h, 10 µM, compound concentration 10 uM, replicate 1
# [8] = 24 h, 10 µM, compound concentration 10 uM, replicate 2
# [9] = 48 h, 1 µM, compound concentration 1 uM, replicate 1
# [10] = 48 h, 1 µM, compound concentration 1 uM, replicate 2
# [11] = 48 h, 10 µM, compound concentration 10 uM, replicate 1
# [12] = 48 h, 10 µM, compound concentration 10 uM, replicate 2
compound,measurement,setting,value
COC(c1ccccc1)(c1ccccc1)[C@H](Oc1nc(C)cc(C)n1)C(=O)O [AMBRISENTAN],Population Apoptotic (%),[1],95%
same,Population Fragmented Nuclei (%),[1],26%
same,Population Healthy Nuclei (%),[1],62%
same,Population Hoechst High Intensity Objects (%),[1],2%
same,Population Membrane Permeable-Phenotype (%),[1],3%
same,Population Mitochondria Different-Phenotype (%),[1],0%
same,Population Mitotic Cells (%),[1],4%
same,Population Normal (%),[1],97%
same,Population Pyknosed Nuclei (%),[1],10%
same,Population Tubulin-Different-Phenotype (%),[1],1%
same,Total Cell Count,[1],209
same,Population Apoptotic (%),[2],100%
same,Population Fragmented Nuclei (%),[2],21%
same,Population Healthy Nuclei (%),[2],72%
same,Population Membrane Permeable-Phenotype (%),[2],8%
same,Population Mitochondria Different-Phenotype (%),[2],3%
same,Population Mitotic Cells (%),[2],0%
same,Population Pyknosed Nuclei (%),[2],5%
same,Total Cell Count,[2],87
same,Population Apoptotic (%),[3],61%
same,Population Fragmented Nuclei (%),[3],28%
same,Population Healthy Nuclei (%),[3],63%
same,Population Hoechst High Intensity Objects (%),[3],2%
same,Population Membrane Permeable-Phenotype (%),[3],4%
same,Population Mitochondria Different-Phenotype (%),[3],2%
same,Population Mitotic Cells (%),[3],38%
same,Population Normal (%),[3],97%
same,Population Pyknosed Nuclei (%),[3],7%
same,Population Tubulin-Different-Phenotype (%),[3],1%
same,Total Cell Count,[3],232
same,Population Apoptotic (%),[4],100%
same,Population Fragmented Nuclei (%),[4],19%
same,Population Healthy Nuclei (%),[4],72%
same,Population Hoechst High Intensity Objects (%),[4],0%
same,Population Mitochondria Different-Phenotype (%),[4],0%
same,Population Mitotic Cells (%),[4],0%
same,Population Normal (%),[4],99%
same,Population Tubulin-Different-Phenotype (%),[4],0%
same,Total Cell Count,[4],104
same,Population Apoptotic (%),[5],95%
same,Population Fragmented Nuclei (%),[5],27%
same,Population Healthy Nuclei (%),[5],63%
same,Population Hoechst High Intensity Objects (%),[5],0%
same,Population Membrane Permeable-Phenotype (%),[5],4%
same,Population Mitochondria Different-Phenotype (%),[5],1%
same,Population Mitotic Cells (%),[5],4%
same,Population Normal (%),[5],99%
same,Population Pyknosed Nuclei (%),[5],8%
same,Population Tubulin-Different-Phenotype (%),[5],1%
same,Total Cell Count,[5],248
same,Population Apoptotic (%),[6],100%
same,Population Fragmented Nuclei (%),[6],23%
same,Population Healthy Nuclei (%),[6],66%
same,Population Membrane Permeable-Phenotype (%),[6],1%
same,Population Mitochondria Different-Phenotype (%),[6],2%
same,Population Mitotic Cells (%),[6],0%
same,Population Pyknosed Nuclei (%),[6],10%
same,Total Cell Count,[6],111
same,Population Apoptotic (%),[7],84%
same,Population Fragmented Nuclei (%),[7],25%
same,Population Healthy Nuclei (%),[7],65%
same,Population Hoechst High Intensity Objects (%),[7],1%
same,Population Membrane Permeable-Phenotype (%),[7],7%
same,Population Mitochondria Different-Phenotype (%),[7],2%
same,Population Mitotic Cells (%),[7],16%
same,Population Normal (%),[7],98%
same,Population Pyknosed Nuclei (%),[7],9%
same,Population Tubulin-Different-Phenotype (%),[7],3%
same,Total Cell Count,[7],273
same,Population Apoptotic (%),[8],80%
same,Population Fragmented Nuclei (%),[8],13%
same,Population Healthy Nuclei (%),[8],77%
same,Population Hoechst High Intensity Objects (%),[8],0%
same,Population Mitotic Cells (%),[8],20%
same,Population Normal (%),[8],100%
same,Population Pyknosed Nuclei (%),[8],8%
same,Population Tubulin-Different-Phenotype (%),[8],5%
same,Total Cell Count,[8],115
same,Population Apoptotic (%),[9],89%
same,Population Fragmented Nuclei (%),[9],17%
same,Population Healthy Nuclei (%),[9],70%
same,Population Hoechst High Intensity Objects (%),[9],2%
same,Population Membrane Permeable-Phenotype (%),[9],2%
same,Population Mitochondria Different-Phenotype (%),[9],1%
same,Population Mitotic Cells (%),[9],10%
same,Population Normal (%),[9],97%
same,Population Pyknosed Nuclei (%),[9],11%
same,Population Tubulin-Different-Phenotype (%),[9],0%
same,Total Cell Count,[9],333
same,Population Apoptotic (%),[10],93%
same,Population Healthy Nuclei (%),[10],72%
same,Population Membrane Permeable-Phenotype (%),[10],0%
same,Population Mitotic Cells (%),[10],6%
same,Population Pyknosed Nuclei (%),[10],10%
same,Total Cell Count,[10],151
same,Population Apoptotic (%),[11],87%
same,Population Fragmented Nuclei (%),[11],21%
same,Population Healthy Nuclei (%),[11],68%
same,Population Hoechst High Intensity Objects (%),[11],3%
same,Population Membrane Permeable-Phenotype (%),[11],4%
same,Population Mitochondria Different-Phenotype (%),[11],2%
same,Population Mitotic Cells (%),[11],12%
same,Population Normal (%),[11],96%
same,Population Pyknosed Nuclei (%),[11],10%
same,Population Tubulin-Different-Phenotype (%),[11],3%
same,Total Cell Count,[11],388
same,Population Apoptotic (%),[12],81%
same,Population Fragmented Nuclei (%),[12],13%
same,Population Healthy Nuclei (%),[12],79%
same,Population Hoechst High Intensity Objects (%),[12],0%
same,Population Membrane Permeable-Phenotype (%),[12],2%
same,Population Mitochondria Different-Phenotype (%),[12],0%
same,Population Mitotic Cells (%),[12],18%
same,Population Normal (%),[12],100%
same,Population Pyknosed Nuclei (%),[12],6%
same,Population Tubulin-Different-Phenotype (%),[12],2%
same,Total Cell Count,[12],174
CC(C)C[C@H](CO)Nc1nc(S[C@@H](C)c2ccccc2)nc2nc(N)sc12 [AZD-8797],Population Apoptotic (%),[1],83%
same,Population Fragmented Nuclei (%),[1],20%
same,Population Healthy Nuclei (%),[1],65%
same,Population Hoechst High Intensity Objects (%),[1],3%
same,Population Membrane Permeable-Phenotype (%),[1],5%
same,Population Mitochondria Different-Phenotype (%),[1],1%
same,Population Mitotic Cells (%),[1],16%
same,Population Normal (%),[1],96%
same,Population Pyknosed Nuclei (%),[1],14%
same,Population Tubulin-Different-Phenotype (%),[1],2%
same,Total Cell Count,[1],177
same,Population Apoptotic (%),[2],100%
same,Population Fragmented Nuclei (%),[2],12%
same,Population Healthy Nuclei (%),[2],82%
same,Population Hoechst High Intensity Objects (%),[2],0%
same,Population Mitochondria Different-Phenotype (%),[2],5%
same,Population Mitotic Cells (%),[2],0%
same,Population Normal (%),[2],100%
same,Population Pyknosed Nuclei (%),[2],5%
same,Population Tubulin-Different-Phenotype (%),[2],3%
same,Total Cell Count,[2],95
same,Population Apoptotic (%),[3],63%
same,Population Fragmented Nuclei (%),[3],21%
same,Population Healthy Nuclei (%),[3],56%
same,Population Hoechst High Intensity Objects (%),[3],4%
same,Population Membrane Permeable-Phenotype (%),[3],30%
same,Population Mitochondria Different-Phenotype (%),[3],12%
same,Population Mitotic Cells (%),[3],36%
same,Population Normal (%),[3],95%
same,Population Pyknosed Nuclei (%),[3],22%
same,Population Tubulin-Different-Phenotype (%),[3],20%
same,Total Cell Count,[3],222
same,Population Apoptotic (%),[4],78%
same,Population Fragmented Nuclei (%),[4],9%
same,Population Healthy Nuclei (%),[4],79%
same,Population Hoechst High Intensity Objects (%),[4],2%
same,Population Membrane Permeable-Phenotype (%),[4],10%
same,Population Mitochondria Different-Phenotype (%),[4],16%
same,Population Mitotic Cells (%),[4],21%
same,Population Normal (%),[4],97%
same,Population Pyknosed Nuclei (%),[4],10%
same,Population Tubulin-Different-Phenotype (%),[4],6%
same,Total Cell Count,[4],135
same,Population Apoptotic (%),[5],81%
same,Population Fragmented Nuclei (%),[5],20%
same,Population Healthy Nuclei (%),[5],68%
same,Population Hoechst High Intensity Objects (%),[5],1%
same,Population Membrane Permeable-Phenotype (%),[5],2%
same,Population Mitochondria Different-Phenotype (%),[5],0%
same,Population Mitotic Cells (%),[5],18%
same,Population Normal (%),[5],98%
same,Population Pyknosed Nuclei (%),[5],10%
same,Population Tubulin-Different-Phenotype (%),[5],2%
same,Total Cell Count,[5],219
same,Population Apoptotic (%),[6],83%
same,Population Fragmented Nuclei (%),[6],17%
same,Population Healthy Nuclei (%),[6],77%
same,Population Hoechst High Intensity Objects (%),[6],0%
same,Population Membrane Permeable-Phenotype (%),[6],4%
same,Population Mitochondria Different-Phenotype (%),[6],2%
same,Population Mitotic Cells (%),[6],16%
same,Population Normal (%),[6],100%
same,Population Pyknosed Nuclei (%),[6],4%
same,Population Tubulin-Different-Phenotype (%),[6],3%
same,Total Cell Count,[6],121
same,Population Apoptotic (%),[7],76%
same,Population Fragmented Nuclei (%),[7],20%
same,Population Healthy Nuclei (%),[7],58%
same,Population Hoechst High Intensity Objects (%),[7],3%
same,Population Membrane Permeable-Phenotype (%),[7],22%
same,Population Mitochondria Different-Phenotype (%),[7],12%
same,Population Mitotic Cells (%),[7],24%
same,Population Normal (%),[7],96%
same,Population Pyknosed Nuclei (%),[7],21%
same,Population Tubulin-Different-Phenotype (%),[7],13%
same,Total Cell Count,[7],245
same,Population Apoptotic (%),[8],100%
same,Population Fragmented Nuclei (%),[8],7%
same,Population Healthy Nuclei (%),[8],86%
same,Population Hoechst High Intensity Objects (%),[8],1%
same,Population Membrane Permeable-Phenotype (%),[8],9%
same,Population Mitotic Cells (%),[8],0%
same,Population Normal (%),[8],98%
same,Population Pyknosed Nuclei (%),[8],6%
same,Population Tubulin-Different-Phenotype (%),[8],6%
same,Total Cell Count,[8],156
same,Population Apoptotic (%),[9],94%
same,Population Fragmented Nuclei (%),[9],18%
same,Population Healthy Nuclei (%),[9],69%
same,Population Hoechst High Intensity Objects (%),[9],2%
same,Population Membrane Permeable-Phenotype (%),[9],6%
same,Population Mitochondria Different-Phenotype (%),[9],0%
same,Population Mitotic Cells (%),[9],5%
same,Population Normal (%),[9],97%
same,Population Pyknosed Nuclei (%),[9],11%
same,Population Tubulin-Different-Phenotype (%),[9],2%
same,Total Cell Count,[9],352
same,Population Apoptotic (%),[10],100%
same,Population Fragmented Nuclei (%),[10],15%
same,Population Healthy Nuclei (%),[10],77%
same,Population Membrane Permeable-Phenotype (%),[10],2%
same,Population Mitochondria Different-Phenotype (%),[10],2%
same,Population Mitotic Cells (%),[10],0%
same,Population Pyknosed Nuclei (%),[10],6%
same,Total Cell Count,[10],181
same,Population Apoptotic (%),[11],90%
same,Population Fragmented Nuclei (%),[11],26%
same,Population Healthy Nuclei (%),[11],54%
same,Population Hoechst High Intensity Objects (%),[11],4%
same,Population Membrane Permeable-Phenotype (%),[11],20%
same,Population Mitochondria Different-Phenotype (%),[11],10%
same,Population Mitotic Cells (%),[11],9%
same,Population Normal (%),[11],95%
same,Population Pyknosed Nuclei (%),[11],19%
same,Population Tubulin-Different-Phenotype (%),[11],14%
same,Total Cell Count,[11],296
same,Population Apoptotic (%),[12],96%
same,Population Fragmented Nuclei (%),[12],12%
same,Population Healthy Nuclei (%),[12],74%
same,Population Hoechst High Intensity Objects (%),[12],3%
same,Population Membrane Permeable-Phenotype (%),[12],11%
same,Population Mitochondria Different-Phenotype (%),[12],5%
same,Population Mitotic Cells (%),[12],3%
same,Population Normal (%),[12],96%
same,Population Pyknosed Nuclei (%),[12],12%
same,Population Tubulin-Different-Phenotype (%),[12],4%
same,Total Cell Count,[12],218
